Among the data in ChEMBL document CHEMBL1134085, “Discovery of potent and selective phenylalanine derived CCR3 antagonists. Part 1” (Bioorg Med Chem Lett, 2001) are IC50 values, retold here.

Several values for one entry are separate records, joined by “and”; a condition that tells them apart may be missing. Equal entries are not always repeated. Where a SMILES comes first, the peptide text is derived from it. The star is where a group is joined. Cbz = O=C(OCc1ccccc1)*

In the first experiment the target is T1, C-C chemokine receptor type 3 (Homo sapiens, UniProt P51677).
T1 sequence (P51677 whole entry): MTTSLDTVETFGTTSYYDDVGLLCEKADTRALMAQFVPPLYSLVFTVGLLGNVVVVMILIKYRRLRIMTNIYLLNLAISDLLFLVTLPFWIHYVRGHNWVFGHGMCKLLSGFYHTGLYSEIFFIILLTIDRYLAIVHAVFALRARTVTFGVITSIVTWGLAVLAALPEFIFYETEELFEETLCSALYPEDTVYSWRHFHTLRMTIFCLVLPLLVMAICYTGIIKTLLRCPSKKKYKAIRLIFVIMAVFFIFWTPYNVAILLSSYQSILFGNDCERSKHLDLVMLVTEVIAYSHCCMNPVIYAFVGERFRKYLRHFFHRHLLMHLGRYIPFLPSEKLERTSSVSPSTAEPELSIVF
Kind of experiment: […] activity against C-C chemokine receptor type 3 by displacing Eotaxin-2 radioligand, using [Ca2+] mobilization assay. Type of experiment: functional. The method, boiled down:
(§1)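 Functional antagonism was tested in RBL-2H3 cells expressing CCR3. Cells were challenged with eotaxin or eotaxin-2, and the resulting rise in intracellular Ca2+ was measured. Inhibition of this calcium mobilization is reported as an IC50 in nM.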
On to `COC(=O)[C@H](Cc1ccc([N+](=O)[O-])cc1)NC(=O)c1cccc2ccccc12`, for which the concentration for half-maximal inhibition (IC50) is 35 nM and 20 nM.

Another experiment deals with T1, C-C chemokine receptor type 3. The experiment can be described thus: Inhibitory activity against human eosinophil C-C chemokine receptor type 3 using [125I]- human eotaxin as the radioligand. The method in brief: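 Competition binding on CCR3 from purified human eosinophils as receptor source, with [125I]human eotaxin as radioligand; IC50 taken as displacement of radioligand binding.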
On to `O=C(N[C@@H](Cc1ccc([N+](=O)[O-])cc1)C(=O)NCc1ccccc1)c1cccc2ccccc12`, for which the IC50 was found to be 4000 nM. The same measure, in the same setting: in the case of `CCOC(=O)[C@H](Cc1ccc([N+](=O)[O-])cc1)NC(=O)c1ccccc1` it was 49 nM; in that of `CCOC(=O)[C@H](Cc1ccc([N+](=O)[O-])cc1)NC(=O)c1ccc(C)cc1C`, 3 nM; in that of `CCOC(=O)[C@H](Cc1ccc(O)cc1)NC(=O)c1cccc2ccccc12`, 80 nM.

`CCOC(=O)[C@H](Cc1cc(I)c(O)c(I)c1)NC(=O)c1ccccc1`: the IC50 amounted to 535 nM.

Compound `CCOC(=O)[C@H](Cc1ccc(O)cc1)NC(=O)Nc1ccccc1` yielded an IC50 greater than 33000 nM.

As for `CCOC(=O)[C@H](Cc1ccc([N+](=O)[O-])cc1)NC(=O)c1cccc2ccccc12`, the IC50 worked out at 8 nM. That is a single-digit nanomolar value. Still for that read-out and setting: in the case of `CCOC(=O)[C@H](Cc1ccc(O)cc1)NC(=O)c1ccccn1` it was 1700 nM; in that of `CCOC(=O)[C@@H](NC(=O)c1ccccc1)c1ccccc1`, greater than 20000 nM; in that of `CCOC(=O)[C@H](CCc1ccccc1)NC(=O)c1ccccc1`, 5950 nM.

`O=C(N[C@@H](Cc1ccc([N+](=O)[O-])cc1)C(=O)OCc1ccccc1)c1cccc2ccccc12` displayed a half-maximal inhibitory concentration (IC50) of 18 nM.

As to `CN(C)C(=O)[C@H](Cc1ccc([N+](=O)[O-])cc1)NC(=O)c1cccc2ccccc12`, the concentration for half-maximal inhibition (IC50) was greater than 33000 nM.

In turn, `CCOC(=O)[C@H](C)NC(=O)c1ccccc1` showed an IC50 of 9000 nM. That is a single-digit micromolar value.

With `CCCC(=O)[C@H](Cc1ccc([N+](=O)[O-])cc1)NC(=O)c1cccc2ccccc12`, the IC50 was greater than 33000 nM.

Compound `COC(=O)[C@H](Cc1ccc([N+](=O)[O-])cc1)NC(=O)c1cccc2ccccc12` displayed an IC50 of 5 nM. Still for that read-out and setting: in the case of `CCOC(=O)[C@H](Cc1ccc(O)cc1)NC(=O)c1ccccc1` it was 383 nM. On the same count and under the same terms, in the case of `CCOC(=O)[C@H](Cc1ccc(O)cc1)NC(=O)Cc1ccccc1` it was 2600 nM; in that of `CC(C)OC(=O)[C@H](Cc1ccc([N+](=O)[O-])cc1)NC(=O)c1cccc2ccccc12`, 21 nM. Still for that read-out and setting: in the case of `CCOC(=O)[C@@H](Cc1ccc(O)cc1)NC(=O)c1ccccc1` it was greater than 50000 nM; in that of `CCOC(=O)[C@H](Cc1ccccc1)NC(=O)c1ccccc1`, 190 nM.

The compound `CCOC(=O)[C@H](Cc1c[nH]c2ccccc12)NC(=O)c1ccccc1` yielded a half-inhibitory concentration (IC50) of 325 nM.

Consider `CCOC(=O)[C@H](Cc1ccc(O)cc1)NS(=O)(=O)c1ccc(C)cc1`, for which the IC50 was 16000 nM. The same measure, in the same setting: in the case of `CC(C)(C)OC(=O)[C@H](Cc1ccc([N+](=O)[O-])cc1)NC(=O)c1cccc2ccccc12` it was 57 nM; in that of `CCOC(=O)[C@H](Cc1ccc(O)cc1)NC(=O)[C@H](CC(N)=O)NC(=O)OCc1ccccc1` (Cbz-Asn-Tyr-OEt), greater than 25000 nM; in that of `CCOC(=O)[C@H](Cc1ccc(O)cc1)NC(=O)[C@H](CCC(N)=O)NC(=O)OCc1ccccc1` (Cbz-Gln-Tyr-OEt), greater than 25000 nM. `CCOC(=O)[C@H](Cc1ccc(O)cc1)NC(=O)[C@H](Cc1ccccc1)NC(=O)OCc1ccccc1` (Cbz-Phe-Tyr-OEt) gave a concentration for half-maximal inhibition (IC50) of 6250 nM. On the same count and under the same terms, in the case of `CCOC(=O)[C@H](Cc1ccc(O)cc1)NC(=O)[C@H](CO)NC(=O)OCc1ccccc1` (Cbz-Ser-Tyr-OEt) it was greater than 25000 nM.

For a further experiment the target is unchanged. Kind of experiment: […] activity against C-C chemokine receptor type 3 by displacing [125I]-MCP-4 radioligand, using CCR3 binding assay.
`COC(=O)[C@H](Cc1ccc([N+](=O)[O-])cc1)NC(=O)c1cccc2ccccc12` returned a half-inhibitory concentration (IC50) of 7 nM.

For another experiment the target is unchanged. Kind of experiment: […] against C-C chemokine receptor type 3 by displacing Eotaxin radioligand, using [Ca2+] mobilization assay. Type of experiment: functional. The method in brief: as §1
For `COC(=O)[C@H](Cc1ccc([N+](=O)[O-])cc1)NC(=O)c1cccc2ccccc12`, the half-maximal inhibitory concentration (IC50) is 38 nM.

One may read the IC50 as the concentration at which inhibition is half-maximal. A lower IC50 goes with greater potency in that assay.
